Measurements: PMC9623233 (Clinical Cancer Research, 2022)

Tests used:
[1] = tested on: high-grade serous ovarian cancer; experiment: Antitumor activity: RECIST v1.1 response and time on treatment; type: in vivo, human
[2] = tested on: α-FR–overexpressing preclinical model; experiment: Combination of CT900 and PARP inhibition, growth inhibition; type: cell-based; details: Supplementary Fig. S3
[3] = ref previous unpublished trial Eudra CT 2009-012933-31; cited from earlier work
[4] = CT900 plasma pharmacokinetics, noncompartmental analysis; type: in vivo, human; details: Cycle 1 Day 1; for AUC(0-t) / Cmax / clearance / Tmax / Vd: human, plasma, iv
Outline: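 Test compound was given intravenously, weekly (1–6 mg/m2) or every 2 weeks (2–12 mg/m2). Plasma concentration–time data were analysed noncompartmentally for AUClast, AUC∞, AUC0–24, Cmax, Tmax, t1/2, λz, clearance and Vss. Summaries are geometric mean with CV%, arithmetic mean and median.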

C#CCN(c1ccc(C(=O)N[C@@H](CCC(=O)N[C@H](CCC(=O)O)C(=O)O)C(=O)O)cc1)[C@H]1CCc2cc3nc(CO)[nH]c(=O)c3cc21 [CT900, N-[4-[2-propyn-1-yl[(6S)-4,6,7,8-tetrahydro-2-(hydroxymethyl)-4-oxo-3H-cyclopenta [g]quinazolin-6-yl]amino]benzoyl]-l-gamma-glutamyl-D-glutamic acid]
RECIST v1.1 response rate ([1]; 6 mg/m^2/q2Wk, medium and high α-FR, 0/9): 0% | Patients who received treatment for ≥16 weeks ([1]; 12 mg/m^2/q2Wk, medium and high α-FR, 5/25): 20% | RECIST v1.1 response rate ([1]; 12 mg/m^2/q3Wk, medium and high α-FR, 1/5): 20% | Partial responses ([1]; dose escalation cohort, high-grade serous ovarian cancer, 4 of 11): 36.4% | Overall response rate (ORR) ([1]; expansion cohorts, regardless of α-FR status, 14/64): 21.9% | Effect of combination of CT900 and PARP inhibition [2]: synergistic growth inhibition | Median cumulative dose at which pulmonary toxicity occurred [3]: 162 mg/m^2 | HL Lambda_z ([4]; 1 mg/m^2 i.v., Geometric Mean, N 3): 6.1 h | HL Lambda_z ([4]; 1 mg/m^2 i.v., Mean, N 3): 6.7 h | HL Lambda_z ([4]; 1 mg/m^2 i.v., Median, N 3): 7.5 h | HL Lambda_z ([4]; 1 mg/m^2 i.v., Range, N 3): 3.2 to 9.4 h | HL Lambda_z ([4]; 2 mg/m^2 i.v., Geometric Mean, N 4): 11.8 h | HL Lambda_z ([4]; 2 mg/m^2 i.v., Mean, N 4): 12.6 h | HL Lambda_z ([4]; 2 mg/m^2 i.v., Median, N 4): 11.3 h | HL Lambda_z ([4]; 2 mg/m^2 i.v., Range, N 4): 7.5 to 20.0 h | HL Lambda_z ([4]; 6 mg/m^2 i.v., Mean, N 1): 19.9 h | HL Lambda_z ([4]; 12 mg/m^2 i.v., Geometric Mean, N 5): 28.1 h | HL Lambda_z ([4]; 12 mg/m^2 i.v., Mean, N 5): 28.7 h | HL Lambda_z ([4]; 12 mg/m^2 i.v., Median, N 5): 26.5 h | HL Lambda_z ([4]; 12 mg/m^2 i.v., Range, N 5): 23.0 to 41.0 h | AUC(0-t) ([4]; 1 mg/m2, AUC0-24, 1 mg/m^2 i.v., Mean, N 3): 1650 ng·h/mL | AUC(0-t) ([4]; 1 mg/m2, AUC0-24, 1 mg/m^2 i.v., Median, N 3): 1620 ng·h/mL | AUC(0-t) ([4]; 1 mg/m2, AUC0-24, 1 mg/m^2 i.v., Range, N 3): 1020 to 2330 ng·h/mL | AUC(0-t) ([4]; 1 mg/m2, AUClast, 1 mg/m^2 i.v., Mean, N 3): 1650 ng·h/mL | AUC(0-t) ([4]; 1 mg/m2, AUClast, 1 mg/m^2 i.v., Median, N 3): 1620 ng·h/mL | AUC(0-t) ([4]; 1 mg/m2, AUClast, 1 mg/m^2 i.v., Range, N 3): 1020 to 2330 ng·h/mL | Cmax ([4]; 1 mg/m2, C max, 1 mg/m^2 i.v., Mean, N 3): 402 ng/mL | Cmax ([4]; 1 mg/m2, C max, 1 mg/m^2 i.v., Median, N 3): 401 ng/mL | Cmax ([4]; 1 mg/m2, C max, 1 mg/m^2 i.v., Range, N 3): 374 to 432 ng/mL | clearance ([4]; 1 mg/m2, Cl, 1 mg/m^2 i.v., Mean, N 3): 20.3 mL/min | clearance ([4]; 1 mg/m2, Cl, 1 mg/m^2 i.v., Median, N 3): 20.8 mL/min | clearance ([4]; 1 mg/m2, Cl, 1 mg/m^2 i.v., Range, N 3): 10.4 to 29.7 mL/min | Tmax ([4]; 1 mg/m2, T max, 1 mg/m^2 i.v., Mean, N 3): 1 h | Tmax ([4]; 1 mg/m2, T max, 1 mg/m^2 i.v., Median, N 3): 1 h | Tmax ([4]; 1 mg/m2, T max, 1 mg/m^2 i.v., Range, N 3): 1 h | Vd ([4]; 1 mg/m2, Vss, 1 mg/m^2 i.v., Mean, N 3): 7.59 L | Vd ([4]; 1 mg/m2, Vss, 1 mg/m^2 i.v., Median, N 3): 6.75 L | Vd ([4]; 1 mg/m2, Vss, 1 mg/m^2 i.v., Range, N 3): 6.71 to 9.32 L | AUC(0-t) ([4]; 2 mg/m2, AUC0-24, 2 mg/m^2 i.v., Mean, N 4): 4890 ng·h/mL | AUC(0-t) ([4]; 2 mg/m2, AUC0-24, 2 mg/m^2 i.v., Median, N 4): 4730 ng·h/mL | AUC(0-t) ([4]; 2 mg/m2, AUC0-24, 2 mg/m^2 i.v., Range, N 4): 2520 to 7590 ng·h/mL | AUC(0-t) ([4]; 2 mg/m2, AUClast, 2 mg/m^2 i.v., Mean, N 4): 6860 ng·h/mL | AUC(0-t) ([4]; 2 mg/m2, AUClast, 2 mg/m^2 i.v., Median, N 4): 6050 ng·h/mL | AUC(0-t) ([4]; 2 mg/m2, AUClast, 2 mg/m^2 i.v., Range, N 4): 2520 to 12800 ng·h/mL | Cmax ([4]; 2 mg/m2, C max, 2 mg/m^2 i.v., Mean, N 4): 746 ng/mL | Cmax ([4]; 2 mg/m2, C max, 2 mg/m^2 i.v., Median, N 4): 759 ng/mL | Cmax ([4]; 2 mg/m2, C max, 2 mg/m^2 i.v., Range, N 4): 613 to 855 ng/mL | clearance ([4]; 2 mg/m2, Cl, 2 mg/m^2 i.v., Mean, N 4): 11.2 mL/min | clearance ([4]; 2 mg/m2, Cl, 2 mg/m^2 i.v., Median, N 4): 8.72 mL/min | clearance ([4]; 2 mg/m2, Cl, 2 mg/m^2 i.v., Range, N 4): 4.07 to 23.4 mL/min | Tmax ([4]; 2 mg/m2, T max, 2 mg/m^2 i.v., Mean, N 4): 0.9 h | Tmax ([4]; 2 mg/m2, T max, 2 mg/m^2 i.v., Median, N 4): 1 h | Tmax ([4]; 2 mg/m2, T max, 2 mg/m^2 i.v., Range, N 4): 0.5 to 1.1 h | Vd ([4]; 2 mg/m2, Vss, 2 mg/m^2 i.v., Mean, N 4): 8.52 L | Vd ([4]; 2 mg/m2, Vss, 2 mg/m^2 i.v., Median, N 4): 7.41 L | Vd ([4]; 2 mg/m2, Vss, 2 mg/m^2 i.v., Range, N 4): 6.53 to 12.7 L | AUC(0-t) ([4]; 6 mg/m2, AUC0-24, 6 mg/m^2 i.v., Mean, N 1): 15100 ng·h/mL | AUC(0-t) ([4]; 6 mg/m2, AUClast, 6 mg/m^2 i.v., Mean, N 1): 25600 ng·h/mL | Cmax ([4]; 6 mg/m2, C max, 6 mg/m^2 i.v., Mean, N 1): 2030 ng/mL | clearance ([4]; 6 mg/m2, Cl, 6 mg/m^2 i.v., Mean, N 1): 7.67 mL/min | Tmax ([4]; 6 mg/m2, T max, 6 mg/m^2 i.v., Mean, N 1): 1 h | Vd ([4]; 6 mg/m2, Vss, 6 mg/m^2 i.v., Mean, N 1): 12 L | AUC(0-t) ([4]; 12 mg/m2, AUC0-24, 12 mg/m^2 i.v., Geometric Mean, N 5): 46900 ng·h/mL | AUC(0-t) ([4]; 12 mg/m2, AUC0-24, 12 mg/m^2 i.v., Mean, N 5): 47200 ng·h/mL | AUC(0-t) ([4]; 12 mg/m2, AUC0-24, 12 mg/m^2 i.v., Median, N 5): 45400 ng·h/mL | AUC(0-t) ([4]; 12 mg/m2, AUC0-24, 12 mg/m^2 i.v., Range, N 5): 42300 to 58600 ng·h/mL | AUC(0-t) ([4]; 12 mg/m2, AUClast, 12 mg/m^2 i.v., Geometric Mean, N 5): 85900 ng·h/mL | AUC(0-t) ([4]; 12 mg/m2, AUClast, 12 mg/m^2 i.v., Mean, N 5): 87600 ng·h/mL | AUC(0-t) ([4]; 12 mg/m2, AUClast, 12 mg/m^2 i.v., Median, N 5): 83500 ng·h/mL | AUC(0-t) ([4]; 12 mg/m2, AUClast, 12 mg/m^2 i.v., Range, N 5): 68700 to 123000 ng·h/mL | Cmax ([4]; 12 mg/m2, C max, 12 mg/m^2 i.v., Geometric Mean, N 5): 5100 ng/mL | Cmax ([4]; 12 mg/m2, C max, 12 mg/m^2 i.v., Mean, N 5): 5130 ng/mL | Cmax ([4]; 12 mg/m2, C max, 12 mg/m^2 i.v., Median, N 5): 4830 ng/mL | Cmax ([4]; 12 mg/m2, C max, 12 mg/m^2 i.v., Range, N 5): 4460 to 6010 ng/mL | clearance ([4]; 12 mg/m2, Cl, 12 mg/m^2 i.v., Geometric Mean, N 5): 3.45 mL/min | clearance ([4]; 12 mg/m2, Cl, 12 mg/m^2 i.v., Mean, N 5): 3.6 mL/min | clearance ([4]; 12 mg/m2, Cl, 12 mg/m^2 i.v., Median, N 5): 3.68 mL/min | clearance ([4]; 12 mg/m2, Cl, 12 mg/m^2 i.v., Range, N 5): 2.1 to 5.05 mL/min | Tmax ([4]; 12 mg/m2, T max, 12 mg/m^2 i.v., Geometric Mean, N 5): 1 h | Tmax ([4]; 12 mg/m2, T max, 12 mg/m^2 i.v., Mean, N 5): 1 h | Tmax ([4]; 12 mg/m2, T max, 12 mg/m^2 i.v., Median, N 5): 1 h | Tmax ([4]; 12 mg/m2, T max, 12 mg/m^2 i.v., Range, N 5): 1 h | Vd ([4]; 12 mg/m2, Vss, 12 mg/m^2 i.v., Geometric Mean, N 5): 7.59 L | Vd ([4]; 12 mg/m2, Vss, 12 mg/m^2 i.v., Mean, N 5): 7.62 L | Vd ([4]; 12 mg/m2, Vss, 12 mg/m^2 i.v., Median, N 5): 7.33 L | Vd ([4]; 12 mg/m2, Vss, 12 mg/m^2 i.v., Range, N 5): 6.99 to 9.06 L
